The record followed here is ChEMBL document CHEMBL4038302, “Fibroblast Activation Protein α Activated Tripeptide Bufadienolide Antitumor Prodrug with Reduced Cardiotoxicity” (J Med Chem, 2017).

Data set [1] deals with T1, Prolyl endopeptidase FAP (Homo sapiens, UniProt Q12884).
T1 sequence (Q12884 whole entry): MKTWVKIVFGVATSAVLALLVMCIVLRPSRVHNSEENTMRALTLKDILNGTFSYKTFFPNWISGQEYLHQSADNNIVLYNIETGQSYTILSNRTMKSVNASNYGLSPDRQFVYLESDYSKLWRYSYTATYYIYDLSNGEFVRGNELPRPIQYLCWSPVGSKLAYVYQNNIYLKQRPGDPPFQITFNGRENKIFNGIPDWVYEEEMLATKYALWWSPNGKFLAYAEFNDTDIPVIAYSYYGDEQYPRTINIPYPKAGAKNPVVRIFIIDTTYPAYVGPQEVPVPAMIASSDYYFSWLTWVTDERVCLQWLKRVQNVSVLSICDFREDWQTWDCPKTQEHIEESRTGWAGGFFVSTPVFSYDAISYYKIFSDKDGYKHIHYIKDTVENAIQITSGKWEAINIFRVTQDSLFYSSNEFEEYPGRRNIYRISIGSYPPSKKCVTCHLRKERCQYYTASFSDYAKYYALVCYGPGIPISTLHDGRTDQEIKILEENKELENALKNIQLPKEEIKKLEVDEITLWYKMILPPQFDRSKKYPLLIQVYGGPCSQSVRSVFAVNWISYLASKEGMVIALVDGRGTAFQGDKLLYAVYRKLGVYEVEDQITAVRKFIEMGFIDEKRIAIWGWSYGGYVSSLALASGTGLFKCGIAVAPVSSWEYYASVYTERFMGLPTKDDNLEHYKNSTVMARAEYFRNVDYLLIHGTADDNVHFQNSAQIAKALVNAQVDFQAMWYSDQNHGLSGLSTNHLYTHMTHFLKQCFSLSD
Kind of data set: Prodrug activation assessed as Vmax for recombinant human FAP-alpha mediated (S)-((3S,5R,8R,9S,10S,11S,13R,14S,17R)-11,14-dihydroxy-10,13-dimethyl-12-oxo-17-(2-oxo-2H-pyran-5-yl)hexadecahydro-1H-cyclopenta[a]phenanthren-3-yl) 2-amino-4-methylpentanoate formation after 90 mins by UPLC-MS/MS analysis. Particulars: 1.5 h. A digest of the protocol: (§1)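 Prodrug at 0.625–40 μmol/L incubated with rhFAPα at 0.45 μg/mL and internal standard in 0.2 mL PBS, pH 7.4, at 37 °C for 90 min. Quenched with MeCN and spun at 18 000g for 15 min; product measured by UPLC-MS/MS. S50 and Vmax fitted with an allosteric sigmoidal model; CLint = Vmax/S50. Three independent experiments.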

For data set [2], the target named is T1, Prolyl endopeptidase FAP. Kind of data set: Prodrug activation assessed as recombinant human FAP-alpha mediated (S)-((3S,5R,8R,9S,10S,11S,13R,14S,17R)-11,14-dihydroxy-10,13-dimethyl-12-oxo-17-(2-oxo-2H-pyran-5-yl)hexadecahydro-1H-cyclopenta[a]phenanthren-3-yl) 2-amino-4-methylpentanoate formation by measuring concentration of test compound gives half-maximal activity after 90 mins by UPLC-MS/MS analysis. Particulars: 1.5 h. In outline:
as §1

Data set [3] has as its target T1, Prolyl endopeptidase FAP. Kind of data set: Prodrug activation assessed as recombinant human FAP-alpha mediated (S)-((3S,5R,8R,9S,10S,11S,13R,14S,17R)-11,14-dihydroxy-10,13-dimethyl-12-oxo-17-(2-oxo-2H-pyran-5-yl)hexadecahydro-1H-cyclopenta[a]phenanthren-3-yl) 2-amino-4-methylpentanoate formation by measuring intrinsic clearance after 90 mins by UPLC-MS/MS analysis. Particulars: 1.5 h. A digest of the protocol: as §1

Data set [4] deals with T1, Prolyl endopeptidase FAP. Kind of data set: Prodrug activation assessed as recombinant human FAP-alpha mediated 5-((3S,5R,8R,9S,10S,11S,13R,14S,17R)-3-(2-(4-aminophenyl)acetyl)-11,14-dihydroxy-10,13-dimethyl-12-oxohexadecahydro-1H-cyclopenta[a]phenanthren-17-yl)-2H-pyran-2-one formation by measuring intrinsic clearance at 40 umol/L after 6 hrs by UPLC-MS/MS analysis. As to conditions: 40 µM.

For data set [5], the target named is T1, Prolyl endopeptidase FAP. Kind of data set: Prodrug activation assessed as recombinant human FAP-alpha mediated (S)-((3S,5R,8R,9S,10S,11S,13R,14S,17R)-11,14-dihydroxy-10,13-dimethyl-12-oxo-17-(2-oxo-2H-pyran-5-yl)hexadecahydro-1H-cyclopenta[a]phenanthren-3-yl) 2-amino-3-phenylpropanoate by measuring concentration of test compound gives half-maximal activity formation after 90 mins by UPLC-MS/MS analysis. Particulars: 1.5 h. A digest of the protocol:
as §1

The target in data set [6] is T1, Prolyl endopeptidase FAP. Kind of data set: Prodrug activation assessed as recombinant human FAP-alpha mediated (S)-((3S,5R,8R,9S,10S,11S,13R,14S,17R)-11,14-dihydroxy-10,13-dimethyl-12-oxo-17-(2-oxo-2H-pyran-5-yl)hexadecahydro-1H-cyclopenta[a]phenanthren-3-yl) 2-amino-3-phenylpropanoate formation at 40 umol/L after 6 hrs in presence of FAP-alpha inhibitor talabostat by UPLC-MS/MS analysis. Particulars: 40 µM. A digest of the protocol:
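Prodrug at 40 μmol/L incubated with rhFAPα at 0.45 μg/mL in 0.2 mL buffer at 37 °C for 6 h, with bufalin at 2 μmol/L as internal standard. Stopped with acetonitrile and spun at 18 000g for 15 min. Released active form measured by UPLC-MS/MS via peak-area ratio against a standard curve of 0.625–40 μmol/L.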

The target of data set [7] is T1, Prolyl endopeptidase FAP. Kind of data set: Prodrug activation assessed as Vmax for recombinant human FAP-alpha mediated (S)-((3S,5R,8R,9S,10S,11S,13R,14S,17R)-11,14-dihydroxy-10,13-dimethyl-12-oxo-17-(2-oxo-2H-pyran-5-yl)hexadecahydro-1H-cyclopenta[a]phenanthren-3-yl) 2-amino-3-phenylpropanoate formation after 90 mins by UPLC-MS/MS analysis. Particulars: 1.5 h. A digest of the protocol:
as §1

The target of data set [8] is T1, Prolyl endopeptidase FAP. Kind of data set: Prodrug activation assessed as recombinant human FAP-alpha mediated (S)-((3S,5R,8R,9S,10S,11S,13R,14S,17R)-11,14-dihydroxy-10,13-dimethyl-12-oxo-17-(2-oxo-2H-pyran-5-yl)hexadecahydro-1H-cyclopenta[a]phenanthren-3-yl) 2-amino-3-phenylpropanoate formation by measuring intrinsic clearance after 90 mins by UPLC-MS/MS analysis. As to conditions: 1.5 h. A digest of the protocol:
as §1

Data set [9] deals with T1, Prolyl endopeptidase FAP. Kind of data set: Prodrug activation assessed as Vmax for recombinant human FAP-alpha mediated (2S,3S)-((3S,5R,8R,9S,10S,11S,13R,14S,17R)-11,14-dihydroxy-10,13-dimethyl-12-oxo-17-(2-oxo-2H-pyran-5-yl)hexadecahydro-1H-cyclopenta[a]phenanthren-3-yl) 2-amino-3-methylpentanoate formation after 90 mins by UPLC-MS/MS analysis. As to conditions: 1.5 h. A digest of the protocol: as §1

The target in data set [10] is T1, Prolyl endopeptidase FAP. Kind of data set: Prodrug activation assessed as recombinant human FAP-alpha mediated (2S,3S)-((3S,5R,8R,9S,10S,11S,13R,14S,17R)-11,14-dihydroxy-10,13-dimethyl-12-oxo-17-(2-oxo-2H-pyran-5-yl)hexadecahydro-1H-cyclopenta[a]phenanthren-3-yl) 2-amino-3-methylpentanoate by measuring concentration of test compound gives half-maximal activity formation after 90 mins by UPLC-MS/MS analysis. Particulars: 1.5 h. In outline:
as §1

For data set [11], the target named is T1, Prolyl endopeptidase FAP. Kind of data set: Prodrug activation assessed as recombinant human FAP-alpha mediated (2S,3S)-((3S,5R,8R,9S,10S,11S,13R,14S,17R)-11,14-dihydroxy-10,13-dimethyl-12-oxo-17-(2-oxo-2H-pyran-5-yl)hexadecahydro-1H-cyclopenta[a]phenanthren-3-yl) 2-amino-3-methylpentanoate formation by measuring intrinsic clearance after 90 mins by UPLC-MS/MS analysis. As to conditions: 1.5 h. A digest of the protocol: as §1

Take `CC(C)C[C@H](NC(=O)[C@@H]1CCCN1C(=O)CNC(=O)OCc1ccccc1)C(=O)O[C@H]1CC[C@@]2(C)[C@H](CC[C@@H]3[C@@H]2[C@H](O)C(=O)[C@]2(C)[C@@H](c4ccc(=O)oc4)CC[C@]32O)C1`: the Vmax (usually the rate approached at saturating substrate) on Prolyl endopeptidase FAP [1] was 0.042 µmol/min/mg. On Prolyl endopeptidase FAP [2], the S50 is 11.92 µmol/L. Also, at Prolyl endopeptidase FAP [3], the CL was 3520 µL/min/mg.

`C[C@]12CC[C@H](OC(=O)Cc3ccc(NC(=O)[C@@H]4CCCN4C(=O)CNC(=O)OCc4ccccc4)cc3)C[C@H]1CC[C@@H]1[C@@H]2[C@H](O)C(=O)[C@]2(C)[C@@H](c3ccc(=O)oc3)CC[C@]12O`: the CL on Prolyl endopeptidase FAP [4] was 7070 µL/min/mg.

As to `C[C@]12CC[C@H](OC(=O)[C@H](Cc3ccccc3)NC(=O)[C@@H]3CCCN3C(=O)CNC(=O)OCc3ccccc3)C[C@H]1CC[C@@H]1[C@@H]2[C@H](O)C(=O)[C@]2(C)[C@@H](c3ccc(=O)oc3)CC[C@]12O`, the S50 on Prolyl endopeptidase FAP [5] came to 8.64 µmol/L. Besides, the Drug metabolism entry on Prolyl endopeptidase FAP [6] was “Metabolite_Notdetected”. Besides, the maximal velocity (Vmax) at Prolyl endopeptidase FAP [7] was found to be 0.366 µmol/min/mg. In addition, the CL on Prolyl endopeptidase FAP [8] is 42360 µL/min/mg.

Consider `CC[C@H](C)[C@H](NC(=O)[C@@H]1CCCN1C(=O)CNC(=O)OCc1ccccc1)C(=O)O[C@H]1CC[C@@]2(C)[C@H](CC[C@@H]3[C@@H]2[C@H](O)C(=O)[C@]2(C)[C@@H](c4ccc(=O)oc4)CC[C@]32O)C1`, for which the Vmax on Prolyl endopeptidase FAP [9] came to 0.014 µmol/min/mg. At Prolyl endopeptidase FAP [10], the S50 amounted to 8.82 µmol/L. For the same compound, on Prolyl endopeptidase FAP [11], the CL was found to be 1590 µL/min/mg.
